Source: ChEMBL document CHEMBL1154823, “Polyacetylenes from Bupleurum longiradiatum” (J Nat Prod, 2009)

Each compound was assayed on HL-60 (assay: Growth inhibition of human HL60 cells after 3 days by MTT assay). Details: HL-60, 72 h.
Format: functional, cell-based
Procedure, shortened: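 HL-60 human leukemia cells, […], seeded at 4000-5000 cells/well and […] before compound addition. Compounds tested at 0.01, 0.1, 1, 10 and 100 µg/mL for 3 days. MTT (5 mg/mL) added, formazan dissolved in DMSO after 4 h, OD read at 570 nm. Growth inhibition (%) = (OD_control − OD_treated)/OD_control × 100. Doxorubicin served as positive control.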

SMILES | IC50
CCCCC/C=C\CC#CC#C/C=C\CO | 11 µM
CCC[C@H](CC/C=C/C=C/C#CC#C/C=C\CO)OC(C)=O [ACETYLBUPLEUROTOXIN] | 11 µM
CCC[C@H](O)CC/C=C/C=C/C#CC#C/C=C\CO [BUPLEUROTOXIN] | 4.9 µM
CCCC/C=C/C=C/C#CC#C/C=C\CO | 11 µM
OC/C=C/C=C/C#CC/C=C\CCCCCCCCO | > 10 µM
CCCCCCC/C=C\CC#CC#C/C=C\CO | 11 µM
CCCCCC/C=C/C=C/C#C/C=C/C=C/COC(C)=O | 11 µM
CCCCCC/C=C/C=C/C#CC#C/C=C\CO | 11 µM
CCCC(=O)CC/C=C/C=C/C#CC#C/C=C\CO [BUPLEURONOL] | 11 µM
OC/C=C\C#CC#CC/C=C\CCCCCCCCO | > 10 µM
CCC[C@H](O)CC/C=C/C=C/C#CC#C/C=C\COC(C)=O | 9.4 µM
CC(=O)OC/C=C/C=C/C#CC/C=C\CCCCCCCCOC(C)=O | > 10 µM
CCCCCCC/C=C\CC#C/C=C/C=C/COC(C)=O | 11 µM
